Source: PubChem BioAssay (several laboratories)
Hits are enriched below; roughly 2.6% of the tested compounds scored in any of these assays.
SENP6 block – SENP6 protease inhibitors, primary screen, biochemical, luminescence, uHTS | AID 2599, 2010 | 330,000 compounds, 1.8% hits | Recombinant SENP6 catalytic domain, aminoluciferin luminescence | inhibition, % at 10 µM | Sentrin-specific protease 6 (Homo sapiens), Q9GZR1;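 active means inhibition above about 50% at the single tested dose, limit read from the data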
SENP1 FRET inh – human SENP1 catalytic domain inhibitors, primary screen, biochemical, FRET, uHTS. Sentrin-specific protease 1 (Homo sapiens), Q9P0U3. recombinant SENP1 catalytic domain, CyPet-SUMO1-YPet FRET cleavage. inhibition, % at 10 µM. 360,000 compounds, 0.21% hits. AID 624204, 2012;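 active means inhibition at least 30% at 10 µM, raw YFP signal under a set limit, fluorescence ratio 0.5 to 1.5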
Target sequence (Q9P0U3 419-644 limits assumed): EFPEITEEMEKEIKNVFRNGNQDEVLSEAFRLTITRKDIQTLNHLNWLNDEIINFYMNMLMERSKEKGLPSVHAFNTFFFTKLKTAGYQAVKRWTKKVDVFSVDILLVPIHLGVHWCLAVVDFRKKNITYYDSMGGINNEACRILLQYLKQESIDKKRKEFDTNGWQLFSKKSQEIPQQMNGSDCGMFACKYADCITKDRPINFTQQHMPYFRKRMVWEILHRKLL
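system = hSENP1 catalytic domain, recombinant | reagent = SFCypet-SUMO1-SFYpet substrate at 25 nM | doses = one dose per compound, 10 µM, 0.5% DMSO | incubation = enzyme reaction for 50 min at room temperature, dark | measured by = FRET, CFP and YFP emission | controls = no-enzyme low, enzyme-DMSO high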
SENP8 block-1 – human SENP8 protease inhibitors, primary screen, biochemical, fluorescence, Nedd8 protein substrate, uHTS; Sentrin-specific protease 8 (Homo sapiens), Q96LD8; recombinant SENP8; inhibition, % at 20 µM; 360,000 compounds, 0.64% hits; AID 602440, 2012; in the data active means inhibition mostly above about 40%, no sharp cut-off; inactive means mostly below about 27%
Target sequence (Q96LD8 whole entry, looked up): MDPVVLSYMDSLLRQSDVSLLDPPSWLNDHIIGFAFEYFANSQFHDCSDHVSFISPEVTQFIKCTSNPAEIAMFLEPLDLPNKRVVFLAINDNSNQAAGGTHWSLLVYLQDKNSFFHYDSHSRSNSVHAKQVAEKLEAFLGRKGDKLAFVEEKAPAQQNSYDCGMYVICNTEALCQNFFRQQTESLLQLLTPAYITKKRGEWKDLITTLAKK
Platelet DG rel – inhibitors of platelet dense granule secretion, primary screen, cell-based, MLPCN, human platelets; AID 1663, 2009; 300,000 compounds, 0.22% hits; human platelet-rich plasma, SFLLRN dense granule ATP release, luminescence; inhibition, %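 (compounds screened at 7.5 µM in platelet-rich plasma)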;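 active means mean replicate score, as percent of positive control, at or above 50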
SENP7 inh – SENP7 protease inhibitors, primary screen, biochemical, luminescence, uHTS | Sentrin-specific protease 7 (Homo sapiens), Q9BQF6 | recombinant SENP7, Z-RLRGG-aminoluciferin luminescence, 40 min | inhibition, % at 5 µM | 330,000 compounds, 1.5% hits | AID 434973, 2010;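 active means inhibition above about 50% at the single test dose, limit read from the data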
SENP8 block-2 – SENP8 protease inhibitors, primary screen, biochemical, luminescence | 330,000 compounds, 1.2% hits | purified SENP8, Z-RLRGG-aminoluciferin cleavage | inhibition, % at 10 µM | AID 2540, 2010; in the data active means inhibition above about 50%
Numbers stand for hits; n = inactive; u = inconclusive; x = no result shown.

SMILES	SENP6 block	SENP1 FRET inh	SENP8 block-1	Platelet DG rel	SENP7 inh	SENP8 block-2
Cc1cc(NC(=O)c2cncc(Br)c2)ccc1NC(=O)c1cc2ccccc2o1	n	n	n	n	n	n
N#CC1=C2SCN(Cc3ccco3)CN2C(=O)CC1c1c(F)cccc1Cl (stereo not drawn)	n	n	36	n	n	n
Cc1cc2ccccn2c1C(=O)c1ccc(N/N=C/c2ccc(C(=O)O)cc2)c([N+](=O)[O-])c1	x	n	66.5	x	x	x
O=C(/C=C/c1ccc(F)cc1)c1ccc(N2CCOCC2)cc1	80	n	n	n	78	n
O=C1C=C(N2CCCCC2)c2ccccc2C1=O	93	n	n	n	55	83
COC(=O)c1ccccc1NC(=O)c1cc2ccccc2o1	n	n	n	n	n	n
Nc1ncnc2c1ncn2[C@@H]1O[C@H](COP(=O)(O)O)[C@@H](O)[C@H]1O	n	n	n	83.1	n	n
CC(=O)Oc1ccc(-c2cc3c(OC(C)=O)cc(OC(C)=O)cc3oc2=O)cc1	n	n	n	58	n	n
CCOC(=O)N1CCN(c2cc(NCCC(=O)O)c3c4c(onc24)-c2ccccc2C3=O)CC1	n	n	88	x	n	n
Nc1n[nH]c(N)c1N=Nc1ccc(Cl)cc1	n	n	54	n	n	n
COc1cccc(-c2noc(-c3ccc(Br)o3)n2)c1	n	n	n	x	72.6	56.8
CNC(=O)/C(C#N)=C/c1ccc(-c2nc3ccccc3s2)o1	n	n	n	u	64.4	n
Cc1ccc(C)c(S(=O)(=O)C(C#N)c2nc3ccccc3nc2N2CCOCC2)c1 (stereo not drawn)	n	n	n	n	n	n
CN(C)Cc1cc(O)c(CN(C)C)cc1O	n	32	55	n	n	n
Brc1ccc(-c2nnc(-c3cccc(Br)c3)o2)cc1	n	n	n	n	n	n
O=[N+]([O-])c1ccc(N/N=C/c2ccc(O)c(O)c2O)c(S(=O)(=O)N2CCOCC2)c1	n	n	90	n	n	n
CCCCNC(=O)Nc1ccc(Br)cn1	n	n	n	53	n	n
COc1ncccc1C(=O)N1CCCC(C(=O)c2cc(F)ccc2F)C1 (stereo not drawn)	n	n	n	n	n	n
COc1ccc2[nH]c(C(=O)N3CCNCC3)cc2c1OC	n	n	n	n	n	n
COc1ccc(NC(=O)/C(Cl)=C(/Cl)S(=O)Cc2ccccc2)cn1 (stereo not drawn)	n	n	n	57	n	n
COc1ccc(-c2cc(=O)oc(-c3cccc(C)c3)n2)cc1	n	n	n	n	n	n
CCN(CC)S(=O)(=O)c1cc(NC(=O)CO/N=C(\N)c2ccccc2Cl)ccc1C	n	n	n	x	n	n
Nc1nc(-c2ccccc2)c(N=Nc2ccc(Cl)cc2)s1	n	n	46	n	n	n
O=C(Nc1ccccc1C(=O)O)c1ccc(NC(=O)C2CCCO2)cc1 (stereo not drawn)	n	n	n	n	n	n
COc1cc(OC)c(C2CC(=O)N3CN(C)CSC3=C2C#N)cc1OC (stereo not drawn)	n	n	79	n	n	n
SMILES	SENP6 block	SENP1 FRET inh	SENP8 block-1	Platelet DG rel	SENP7 inh	SENP8 block-2
N#CC(c1nc2ccccc2nc1N1CCCC1)S(=O)(=O)c1ccccc1 (stereo not drawn)	74	n	n	n	n	72
CC(=O)Oc1cc2cccc(OC(C)=O)c(=O)c2c(OC(C)=O)c1OC(C)=O	n	n	44	n	n	n
C=CCNC(=O)[C@@H]1CSC2c3ccc(OC)c(OC)c3C(=O)N21 (stereo partly drawn)	n	n	n	n	n	n
O=C(CCC1CCCC1)NNC(=O)COc1ccc(Br)cc1	n	n	n	x	n	n
Cn1c(N/N=C/c2cc3ccccc3nc2Cl)nc2ccccc21	n	n	n	60.4	n	n
Cc1sc(NC(=O)C2C3CCC(O3)C2C(=O)O)nc1-c1ccc(CC(C)C)cc1 (stereo not drawn)	55.8	n	n	n	n	n
O=C1c2ccccc2C(O)N1CCN1CCOCC1 (stereo not drawn)	n	n	n	53	n	n
O=C(NC(=S)NNC(=O)c1cccs1)c1ccccc1	n	n	n	n	n	n
Cn1c(=NC(=O)C2=NNC(=O)CC2)sc2ccccc21	n	n	n	n	n	n
Cc1ccc(-n2c(N)c(C#N)c(-c3ccc(Cl)cc3)c(C#N)c2=O)cc1	n	n	n	74.6	n	n
CN(C)c1ccc(N=Nc2ccccc2C(=O)OCC(=O)N2CCCCCC2)cc1	n	n	56.6	n	n	n
COC(=O)c1c(NC(=O)/C=C/c2ccc3c(c2)OCO3)sc(C)c1C	n	n	n	n	n	n
O=C1/C(=C/c2ccc([N+](=O)[O-])cc2)C=C(c2ccccc2)N1c1ccc(O)cc1	n	n	n	n	n	n
Cc1cc(N2C(=O)C=CC2=O)c([N+](=O)[O-])cc1C	n	n	n	n	n	n
COc1cc(/C=C2\SC(N3CCC(C)CC3)=NC2=O)ccc1O	n	63	n	n	n	n
Cc1cc(SCC(=O)N/N=C/c2ccc(O)c(O)c2O)c(C)cc1Br	n	n	35	n	n	n
COC(=O)C1CCN(C2=C(NS(=O)(=O)c3ccc(Cl)cc3)C(=O)c3ccccc3C2=O)CC1	n	n	40.1	n	n	n
COc1ccc(NC(=O)c2sc(SCc3ccccc3)nc2N)cc1	n	n	n	n	n	n
NC(=O)C1CCN(c2oc(-c3ccccc3F)nc2S(=O)(=O)c2ccc(Cl)cc2)CC1	n	n	n	n	n	n
COc1cccc(NC2=C(NCCO)C(=O)c3ccccc3C2=O)c1	n	n	54	n	n	n
C[C@@H]1CN([C@H](C)CO)C(=O)CCCn2cc(nn2)CO[C@H]1CN(C)C(=O)Nc1ccc(C(C)(C)C)cc1	x	n	n	x	x	x
O=C1c2ccccc2-c2cccc(C(=O)N3CCCCC3)c21	n	n	n	n	n	n
Cc1ccc(C(=O)OCC(=O)NCc2ccccc2)s1	x	n	n	x	x	x
CC(C)(C)c1ccc(C(=O)NC(=S)NNC(=O)c2cccs2)cc1	x	n	n	52.2	x	x
COc1ccc(C(C(=O)NCc2ccc(F)cc2)N(Cc2cccnc2)C(=O)c2snc(C(N)=O)c2N)cc1 (stereo not drawn)	n	n	n	n	n	n
COc1ccc(S(N)(=O)=O)cc1C(=O)OCC(=O)Nc1ncc(Cl)c(C)c1Cl	n	n	n	x	n	n
CCc1ccc(S(=O)(=O)/N=C2\C=C(Nc3ccc(O)cc3)C(=O)c3ccccc32)cc1	89.1	n	101.4	n	66.9	90.7
